In the library only some 1.8% were active in any assay of this set; here they are far more common.
Ecoli rRNA inh: inhibitors of bacterial rRNA selective over humanized ribosomes. E. coli WT GFP vs humanized-ribosome RFP mutants, fluorescence, 24 h; stronger effect = lower value; DMSO median 0, no signal -100. GFP signal change (wild-type ribosome), % (concentration not given with the values). hit rate 1.6% among 350,000. AID 720706;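 active = significant combined selectivity score with lowered wild-type GFP, culture density cut under 30%, mutant RFP and density less affected; inactive = any of these conditions unmet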
SKN-1 inh: blocks SKN-1 activity in C. elegans | hit rate 0.49% among 360,000 | C. elegans VP596 Pgst-4::GFP/RFP ratio, acrylamide-induced, 24 h | AID 624304 | inhibition, % at 21.8 µM;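 active = interference check ratio from 0.5 to 1.5 plus GFP to RFP signal ratio inhibition reaching or exceeding a fixed threshold, cut at about 30% in these data, passing the limit was not always enough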
iPSC survival up: increases survival of single human iPS cells | survival enhancement, % at 20 µM | hiPSC single-cell survival, ATPlite luminescence; 100% = ROCK inhibitor wells, 0% = DMSO | hit rate 0.044% among 360,000; in the data active = survival enhancement above about 18%;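 also: cells exposed to compounds for 16 hours before the ATP read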
Cneo AK release: causes C. neoformans cell lysis; adenylate kinase release luminescence, 4 h; normalised: neutral wells 0, clomiphene wells 100; lysis activity, % at 15 µM; hit rate 0.2% among 360,000; AID 651654;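 active = mean lysis activity across replicates of at least 80%, whatever share of replicates individually reach that level; inactive = mean lysis activity below 80%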
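Material: C. neoformans cells; Schedule: 4 h static compound exposure, 37 °C, read 1 h post-reagent; Measured by: adenylate kinase release luminescence; Read-out: signal increase indicating cell lysis; Controls: Clomiphene as positive lysis control.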
DAGLB inh: diacylglycerol lipase beta (human) inhibition; HEK293T DAGLB membrane lysate, EnzChek fluorogenic substrate; Q8NCG7; hit rate 0.059% among 340,000; AID 504411; inhibition, % at 5.17 µM; in the data active = inhibition above about 34%
Target sequence (Q8NCG7 whole entry, looked up): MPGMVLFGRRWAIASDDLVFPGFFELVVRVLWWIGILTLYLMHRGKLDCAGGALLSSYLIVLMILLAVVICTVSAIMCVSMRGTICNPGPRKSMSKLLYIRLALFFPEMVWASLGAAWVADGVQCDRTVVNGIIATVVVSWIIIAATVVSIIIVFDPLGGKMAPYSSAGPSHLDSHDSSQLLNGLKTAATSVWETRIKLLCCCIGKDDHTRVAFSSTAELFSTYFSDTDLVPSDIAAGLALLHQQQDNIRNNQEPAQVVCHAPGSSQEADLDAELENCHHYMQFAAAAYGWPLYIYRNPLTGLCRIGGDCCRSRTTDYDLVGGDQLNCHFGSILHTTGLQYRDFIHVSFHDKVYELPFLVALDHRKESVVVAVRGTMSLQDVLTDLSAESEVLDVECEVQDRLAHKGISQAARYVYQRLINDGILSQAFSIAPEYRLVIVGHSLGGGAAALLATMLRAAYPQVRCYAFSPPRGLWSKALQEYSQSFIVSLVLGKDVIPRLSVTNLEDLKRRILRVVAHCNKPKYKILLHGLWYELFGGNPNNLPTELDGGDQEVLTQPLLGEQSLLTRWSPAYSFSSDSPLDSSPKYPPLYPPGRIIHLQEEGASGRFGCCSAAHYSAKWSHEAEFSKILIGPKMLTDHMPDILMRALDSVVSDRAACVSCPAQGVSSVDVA
MT1-MMP act inh: blocks activation of human MT1-MMP | HT1080 RFP-PRO-GFP cells, GFP/RFP ratio fluorescence, overnight; percent of plate control window, DMSO zero | hit rate 0.061% among 360,000 | P50281 | GFP/RFP ratio change, % at 20 µM;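 active = GFP/RFP ratio change of at least 30% with cell ATP level not reduced by more than half and red fluorescence within 50% of control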
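Assay system: HT1080 RFP-PRO-GFP cells | Dosing: 20 µM single dose, 1% DMSO | Incubation: Cells overnight before dosing, compound overnight, 37 °C, 5% CO2 | Evaluation: GFP/RFP fluorescence ratio | Control set: DMSO-only wells and HT1080 RFP-L50D-GFP cell wells as references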
Numbers stand for hits; 0 = inactive; - = no result given.

SMILES | Ecoli rRNA inh | SKN-1 inh | iPSC survival up | Cneo AK release | DAGLB inh | MT1-MMP act inh
COCCNC(=O)C[C@H]1C[C@@H]2c3cc(NC(=O)C4CCC4)ccc3O[C@@H]2[C@H](CO)O1 | 0 | - | - | 103.1 | - | -
O=C(N[C@H]1C=C[C@H](CC(=O)N2CCc3ccccc3C2)O[C@@H]1CO)C1CCOCC1 | 0 | - | - | - | - | -
CSc1ccccc1NC(=O)CN(C)CC(=O)c1c(C)[nH]c2ccccc12 | -20.9 | 0 | 0 | 0 | 0 | 0
CCC(=O)N1C[C@@H](C)[C@H](OC)CN(C)C(=O)c2cc(NC(=O)C3CC3)ccc2OC[C@@H]1C | 0 | - | - | 0 | - | -
C/C=C/c1cnc2c(c1)C(=O)N([C@H](C)CO)C[C@@H](C)[C@@H](CN(C)C(=O)Nc1c(C)noc1C)O2 | 0 | - | - | 0 | - | -
Nc1ccc(C=C2C=Cc3ccccc32)cc1 | 0 | 52 | 0 | 0 | 0 | 0
CC(=O)C1=C(c2ccccc2)OC(N)=C(C#N)C1c1ccccc1C (stereo not drawn) | -33.4 | 0 | 0 | - | 0 | 0
COCC#Cc1ccc2c(c1)O[C@@H](CN(C)C(=O)c1ccccc1)[C@@H](C)CN([C@@H](C)CO)S2(=O)=O | 0 | - | - | 0 | - | -
Cc1ccc(S(=O)(=O)Nc2ccccc2CNc2ccccn2)cc1 | -28 | 0 | 0 | - | 0 | 0
CCOC(=O)C1=C(C)Nc2ccccc2N=C1NC(=O)C(c1ccccc1)c1ccccc1 | -21 | 0 | 0 | 0 | 0 | 0
C[C@H]1CN([C@@H](C)CO)C(=O)Cc2cc(N(C)C)ccc2O[C@@H]1CN(C)S(=O)(=O)c1ccccc1 | 0 | - | - | 0 | - | -
COc1ccc(C2=CC(=O)C[C@H](c3ccc(OC)c(OC)c3)C2)cn1 | 0 | 0 | 46 | 0 | 0 | 0
CC(=O)Oc1ccc2c(=O)c(-c3ccccc3)coc2c1 | -24 | 0 | 0 | - | 0 | 0
Cc1ccc(S(=O)(=O)N2CC=C(c3c(C)n(C)c4ccccc34)CC2)cc1 | 0 | 52 | 0 | - | 0 | 0
CC(C)NC(=O)N(C)C[C@H]1Oc2ccc(N)cc2CC(=O)N(C)C[C@@H]1C | 0 | - | - | - | - | -
Cc1ccc(S(=O)(=O)N(C)C[C@H]2OCCCC[C@H](C)Oc3ccc(NC(=O)NC4CCCCC4)cc3C(=O)N([C@H](C)CO)C[C@H]2C)cc1 | 0 | - | - | 0 | - | -
CCOCC(=O)Nc1nc2ccc(OCC)cc2s1 | - | 0 | 0 | 0 | 0 | 0
CCOC(=O)c1ccc(Nc2nnc(C(C)(C)C)c(=O)[nH]2)cc1 | - | 37 | 0 | 0 | 0 | -
COc1ccc2c3c(n(C)c2c1)[C@H](CO)N(C(=O)c1ccncc1)CC31CCN(C(C)=O)CC1 | 0 | - | - | - | - | -
Cn1nc(C(=O)N2CCN(S(=O)(=O)c3ccccc3)CC2)c2ccccc2c1=O | - | 38 | 0 | 0 | 0 | 0
CCOc1ccc(-c2c(=O)n(O)c3ccccc3[n+]2[O-])cc1 | -20.1 | 0 | 0 | 0 | 0 | 0
COc1ccc(CN(C)Cc2c(O)ccc3cc(Br)ccc23)cc1OC | -23 | 0 | 0 | 0 | 0 | 0
Cc1cc(C(=O)Nc2cccc3c2O[C@@H](CN(C)Cc2ccc(Oc4ccccc4)cc2)[C@H](C)CN([C@@H](C)CO)C3=O)n(C)n1 | 0 | - | - | 0 | - | -
CCC(=O)N1CC[C@@H]2[C@H](CO)Nc3ccc(-c4cccc(C#N)c4)cc3[C@@H]21 | 0 | - | - | 0 | - | -
C[C@@H]1CNC(=O)[C@H](Cc2ccc(C(F)(F)F)cc2)CCn2nncc2COC1 | 0 | - | - | - | - | -
SMILES | Ecoli rRNA inh | SKN-1 inh | iPSC survival up | Cneo AK release | DAGLB inh | MT1-MMP act inh
O=C(CCl)Nc1ncc(S(=O)(=O)c2ccc([N+](=O)[O-])cc2)s1 | - | 0 | 0 | 0 | 0 | 0
COc1ccc2c3c(n(C)c2c1)[C@@H](CO)N(Cc1ccccc1)CC31CCN(S(=O)(=O)c2ccc(C)cc2)CC1 | 0 | - | - | - | - | -
O=C(c1cc(COc2ccc(F)cc2F)on1)N1CCCC(c2ccccc2)C1 (stereo not drawn) | -22 | 0 | 0 | - | 0 | 0
CC1(CCc2ccccc2)NC(=O)N(Cc2cc([N+](=O)[O-])cc3c2OCOC3)C1=O (stereo not drawn) | -24.4 | 0 | 0 | 0 | 0 | 0
COc1ccc(N2CCN(CC(=O)Nc3ccccc3C(=O)NCc3ccccc3)CC2)cc1 | -29 | 0 | 0 | 0 | 0 | 0
Fc1ccc(-c2cn(-c3ccccc3)c3[n+]2CCS3)cc1 | 0 | 0 | 0 | 0 | 0 | 0
O=C(Nc1ccc(Cl)cc1)N[C@H]1CC[C@@H](CCNC(=O)c2ccccc2F)O[C@@H]1CO | 0 | - | - | 0 | - | -
Cc1nn(-c2ccccc2)c(Cl)c1/C=N/O | 0 | 0 | 0 | - | 0 | 0
CCC(C)c1ccccc1NC(=O)c1cccnc1 (stereo not drawn) | 0 | 0 | 0 | 0 | 0 | 0
O=C1CCC/C(=N\NC(=O)c2ccc(CSc3cccc4cccnc34)cc2)C1 | -21 | 0 | 0 | - | 0 | 0
Cn1nc(C(F)(F)F)c2cc(C(=O)Nc3ccc(F)c(Cl)c3)sc21 | -30 | 0 | 0 | - | 0 | 0
C[C@H](CO)N1C[C@H](C)[C@H](CN(C)C(=O)Nc2cc(F)ccc2F)Oc2ncc(C#CCN(C)C)cc2C1=O | 0 | - | - | 0 | - | -
O=C(NC(=O)c1ccccc1F)OCc1ccc(Cl)cc1Cl | -40 | 0 | 0 | - | 0 | 0
COc1ccc(Cl)cc1NC(=O)NCCN1CCCCC1 | 0 | 0 | 0 | 0 | 0 | 0
Cc1ccc(S(=O)(=O)N(C)C[C@H]2Oc3c(NS(=O)(=O)c4ccc(Cl)cc4)cccc3C(=O)N([C@H](C)CO)C[C@H]2C)cc1 | 0 | - | - | 0 | - | -
CC(=O)O[C@@H]1[C@H](Oc2c(O)c(C)c3c4c2[C@H](C)CC[C@H]4[C@H](C)C[C@@H]3C=C(C)C)O[C@@H](C)[C@@H](O)[C@H]1O | - | 0 | 0 | 0 | - | 0
CS(=O)(=O)N1CC2(C1)[C@@H](c1ccccc1)[C@H](CO)N2Cc1ccc(F)cc1 | 0 | - | - | - | - | -
O=C(Nc1cc(F)ccc1F)N1CCCCN2[C@H](CO)[C@H](c3ccc(-c4ccncc4)cc3)[C@@H]2C1 | 0 | - | - | 0 | - | -
CCc1nc2ccc(C(=O)N3CCN(c4ccc([N+](=O)[O-])cc4)CC3)cc2nc1CC | -23.0 | 0 | 0 | 0 | 0 | 0
O=C(NCCCCc1ccccc1)c1ccccc1Br | -36 | 0 | 0 | 0 | - | 0
COc1ccc2c3c([nH]c2c1)[C@@H](CO)N(C(=O)NC(C)C)CC31CCN(C(=O)c2cccnc2)CC1 | 0 | - | - | - | - | -
CCOC(=O)C1CCN(C(=O)c2ccc3c(c2)S(=O)(=O)c2ccccc2C3=O)CC1 | 0 | 36 | 0 | 0 | 0 | 0
Cc1nnn(C23C[C@@H]4C[C@@H](CC(C(=O)N5CCN(c6ccccc6)CC5)(C4)C2)C3)n1 | -31 | 0 | 0 | 0 | 0 | 0
C/C=C/c1ccc([C@@H]2[C@@H](CO)N3CCCCN(C(=O)Nc4ccc(OC)cc4)C[C@H]23)cc1 | 0 | - | - | 102 | - | -
CN(Cc1ccccc1)C(=O)c1nc[nH]c1C(=O)N1CCc2ccccc2C1 | 0 | 0 | 0 | 0 | 0 | 0
CNC[C@H]1Oc2ncc(-c3ccccc3C)cc2C(=O)N([C@@H](C)CO)C[C@H]1C | 0 | - | - | 0 | - | -

Screening results: PubChem, several laboratories
